The values that follow come from publication PMC5600292 (Biochimica et biophysica acta, 2017).

Holding throughout (assay type): biochemical
Test [1] deals with human recombinant thrombin W60dA (Homo sapiens, UniProt P00734, W413A). The test can be described thus: HPLC-based kinetic assay of FXIII AP hydrolysis, W60dA thrombin. As to conditions: W60dA IIa, pH 7.4, 25 °C, average of at least three independent experiments ± SEM. Summed up:
(§1)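 Synthetic Ac-/-NH2 FXIII (28–41) AP peptides (V34, L34, F34, W34, Y34) were used at 75–2500 µM final in 50 mM H3PO4, 100 mM NaCl, 0.1% PEG, pH 7.4, 25 °C. Recombinant human thrombin (6 nM–1 µM) started the reaction; aliquots were quenched with 12.5% H3PO4, keeping hydrolysis below 17% in 30 min. The (28–37) product was quantified by RP-HPLC against calibration curves. Initial velocities were fitted to V = Vmax/(1+Km/[S]), kcat taken from thrombin concentration, in triplicate.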

Test [2] addresses human recombinant thrombin wild-type (WT) (Homo sapiens, UniProt P00734). Kind of test: HPLC-based kinetic assay of thrombin-catalyzed hydrolysis of FXIII. The settings on record: WT IIa, pH 7.4, 25 °C, average of at least three independent experiments ± SEM. Summed up:
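Recombinant human thrombin hydrolysed acetylated, amidated FXIII (28–41) activation peptides with V, L, F, W or Y at position 34 (final 75–2500 µM). Reactions ran at 25 °C in 50 mM H3PO4, 100 mM NaCl, 0.1% PEG, pH 7.4, with 6 nM–1 µM thrombin, and kept <17% hydrolysis in 30 min. Timed aliquots were quenched with 12.5% H3PO4. The (28–37) product was quantified by C18 RP-HPLC against calibration curves, giving initial velocities. These were fit to V = Vmax/(1 + Km/[S]), and kcat came from thrombin concentration. Runs were in triplicate.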

In test [3] the target is human recombinant thrombin L99A (Homo sapiens, UniProt P00734, L459A). The test can be described thus: HPLC-based kinetic assay of FXIII AP hydrolysis, L99A thrombin. Summed up:
as §1

For test [4], the target named is human recombinant thrombin I174A (Homo sapiens, UniProt P00734, I542A). Kind of test: HPLC-based kinetic assay of FXIII AP hydrolysis, I174A thrombin. In a few lines:
as §1

Test [5] addresses human recombinant thrombin W215A/E217A (WE) (Homo sapiens, UniProt P00734, E592A/W590A). Kind of test: HPLC-based kinetic assay of FXIII AP hydrolysis, W215A/E217A. Summed up:
as §1

Test [6] deals with human recombinant thrombin W215A (Homo sapiens, UniProt P00734, W590A). The test can be described thus: HPLC-based kinetic assay of FXIII AP hydrolysis, W215A thrombin. In a few lines: as §1
[7] abbreviates: L99A IIa, HPLC assay, pH 7.4, 25 °C, average of at least three independent experiments ± SEM, SEM.
Setting [8] is: I174A IIa, HPLC assay, pH 7.4, 25 °C, average of at least three independent experiments ± SEM, SEM.
Setting [9] is: WE (W215A/E217A) IIa, HPLC assay, pH 7.4, 25 °C, average of at least three independent experiments ± SEM, SEM.
[10] abbreviates: W215A IIa, HPLC assay, pH 7.4, 25 °C, average of at least three independent experiments ± SEM, SEM.

By kcat/Km is commonly meant the turnover number divided by the Michaelis constant. The term Km denotes the concentration of substrate that gives half-maximal velocity. In general, kcat refers to the maximal rate divided by the concentration of active sites. Consider “Ac-TVELQGWVPRGVNL-NH2 [FXIII (28–41) W34 AP]”, for which the kcat/Km is 1200 ± 120 M⁻¹ s⁻¹ in test [1]; 12000 ± 1200 M⁻¹ s⁻¹ in test [2]; 3200 ± 490 M⁻¹ s⁻¹ in test [3] (L99A IIa, HPLC assay, pH 7.4, 25 °C, average of at least three independent experiments ± SEM); 54000 ± 5500 M⁻¹ s⁻¹ in test [4] (I174A IIa, HPLC assay, pH 7.4, 25 °C, average of at least three independent experiments ± SEM); 270 ± 35 M⁻¹ s⁻¹ in test [5] (WE (W215A/E217A) IIa, HPLC assay, pH 7.4, 25 °C, average of at least three independent experiments ± SEM); 5600 ± 340 M⁻¹ s⁻¹ in test [6] (W215A IIa, HPLC assay, pH 7.4, 25 °C, average of at least three independent experiments ± SEM). Moreover, the Michaelis-Menten constant (Km) in test [1] (SEM) stood at 976 ± 89 µM; in test [2] (SEM), 637 ± 56 µM; in test [3] (setting [7]) it was 719 ± 97 µM; in test [4] (setting [8]), 256 ± 24 µM; in test [5] (setting [9]) it was 1280 ± 161 µM; in test [6] (setting [10]) it was 1030 ± 57 µM. Besides, the kcat in test [1] (SEM) came out at 1.21 ± 0.05 s⁻¹; in test [2] (SEM) it was 7.62 ± 0.3 s⁻¹; in test [3] (setting [7]), 2.3 ± 0.17 s⁻¹; in test [4] (setting [8]), 13.9 ± 0.52 s⁻¹; in test [5] (setting [9]), 0.35 ± 0.03 s⁻¹; in test [6] (setting [10]), 5.76 ± 0.14 s⁻¹. In addition, in test [3] (L99A thrombin, current work), the “fold decrease in kcat relative to WT thrombin” value was found to be 3 fold. In addition, the “fold increase in kcat relative to WT thrombin” value in test [4] (I174A thrombin, current work) came to 2 fold. For the same substance, the “fold increase in kcat/Km relative to WT thrombin” value in test [4] (I174A thrombin, current work) amounted to 4.5 fold. The “fold decrease in Km over WT thrombin” value in test [5] (WE thrombin, current work) amounted to 2 fold; in test [6] (W215A thrombin, current work), 2 fold.
